Usually EC50 stands for the concentration at which the effect is half-maximal. Broadly, the Emax is the size of the effect at its maximum, as opposed to the concentration needed. What is called Ki is the dissociation constant of the complex between target and ligand, obtained from inhibition or displacement. High values mean a looser hold on the target, low ones a stronger hold on the target.

The target of test [1] is T1, Melatonin receptor type 1A (Homo sapiens, UniProt P48039). Briefly: Intrinsic activity at human MT1 receptor transfected in CHO cell membranes after 1 hr by [35S]GTPgammaS binding assay. The format is functional. In a few lines:
(§1)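 Transfected CHO membranes at 20 μg/mL were incubated in 20 mM HEPES pH 7.4 with 100 mM NaCl, 3 μM GDP, 3 mM MgCl2 and 20 μg/mL saponin. 0.2 nM [35S]GTPγS was added and incubation ran 1 h at room temperature. Nonspecific binding was defined by 10 μM GTPγS, with 1 μM melatonin as reference. Filtration was on GF/B. Curves used 7 concentrations in duplicate, giving EC50 and Emax.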

Test [2] deals with T1, Melatonin receptor type 1A. Briefly: Displacement of 2-[125I]-Iodomelatonin from human MT1 receptor transfected in CHO cell membranes after 120 mins. In a few lines:
(§2)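 Membranes from CHO cells stably expressing the receptor were pelleted and homogenized in Tris 5 mM/EDTA 2 mM, then held at -80 °C. Assay buffer was 50 mM Tris-HCl pH 7.4 with 5 mM MgCl2. Radioligand was 20 pM, with nonspecific binding defined by 1 μM melatonin.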

The nature of test [3]: (§3) Intrinsic activity at human MT2 receptor transfected in CHO cell membranes after 1 hr by [35S]GTPgammaS binding assay. In a few lines:
as §1
On the technique in general: Binding of GTPγS marks nucleotide exchange on a G protein.

The subject of test [4] is CHO. The description is as §3. In a few lines: as §1
Test [5] can be described thus: Displacement of 2-[125I]-Iodomelatonin from human MT2 receptor transfected in CHO cell membranes after 120 mins. The method in brief: as §2
For test [6], the species on record is Homo sapiens. Briefly: Selectivity ratio of Ki for human MT1 receptor to Ki for human MT2 receptor.

T1 sequence (P48039 whole entry): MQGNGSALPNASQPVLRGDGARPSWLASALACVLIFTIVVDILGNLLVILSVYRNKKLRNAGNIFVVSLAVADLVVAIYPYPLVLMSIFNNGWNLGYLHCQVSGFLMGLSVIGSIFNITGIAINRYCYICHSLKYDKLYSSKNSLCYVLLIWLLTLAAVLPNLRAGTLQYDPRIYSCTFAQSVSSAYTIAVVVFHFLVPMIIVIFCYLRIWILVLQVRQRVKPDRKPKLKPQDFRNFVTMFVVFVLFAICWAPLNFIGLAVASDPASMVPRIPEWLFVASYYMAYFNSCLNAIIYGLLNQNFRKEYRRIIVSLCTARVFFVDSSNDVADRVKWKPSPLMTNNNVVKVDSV

As for `CCC(=O)NCC1CCc2c(cccc2OC)N1` (racemic), the EC50 in test [1] turned out to be 906 nM; in test [3], 165 nM. The Emax was 70% in test [1] and 98% in test [4]. The values for the Ki in test [2] and in test [5] were 57 nM and 21 nM, respectively.
`CCC(=O)NCCC1CCc2ccccc2N1Cc1ccccc1` (racemic): the Ki in test [2] was 326 nM; in test [5], 1.6 nM. The same compound yielded an EC50 in test [3] of 4.7 nM. In addition, the Emax in test [4] was 59%.
Consider `CCCN1c2ccccc2CCC1CNC(C)=O` (racemic), for which the 50% effective concentration (EC50) in test [1] amounted to 2 nM; in test [3], 0.2 nM. Further, the Emax in test [1] turned out to be 39%; in test [4] it was 58%. For the same compound, the Ki came out at 5.8 nM in test [2] and 0.1 nM in test [5].
As for `CCC(=O)NCC1CCc2cc(OC)ccc2N1Cc1ccccc1` (racemic), the Ki in test [2] stood at 186 nM; in test [5], 1.5 nM. A half-maximal effect in test [3] (EC50) was put at 4.6 nM. In test [4], the Emax is 75%.
Regarding `CCC(=O)NCC1CCc2c(OC)cccc2N1Cc1ccccc1` (racemic), the Ratio Ki in test [6] was over 10000. The results for the EC50 in test [1] and in test [3] were 177 nM and 0.9 nM, respectively. Moreover, the maximal response (Emax) was 79% in test [1] and 111% in test [4]. Moreover, the Ki was determined as 17 nM in test [2] and 0.001 nM in test [5].
`CC(=O)NCC1CCc2ccccc2N1CCc1ccccc1` (racemic): the results for the Ki in test [2] and in test [5] were 171 nM and 3 nM, respectively. Also, the Emax in test [4] was under 15%.
Consider `CCC(=O)NCC1CCc2c(OC)cccc2N1C` (racemic), for which the EC50 in test [1] amounted to 1.7 nM; in test [3] it was 0.5 nM. The Emax in test [1] was 112%; in test [4], 122%. Moreover, the Ki in test [2] amounted to 0.03 nM; in test [5], 0.5 nM.
For the compound `CCNC(=S)NCC1CCc2c(cccc2OC)N1` (racemic), the Ki in test [2] and in test [5] was over 1000 nM each time.
With `CCC(=O)NCC1CCc2ccccc2N1C` (racemic), the half-maximal effective concentration (EC50) in test [1] turned out to be 0.9 nM; in test [3], 0.6 nM. The Emax in test [1] was 69%; in test [4] it was 122%. Moreover, the Ki was determined as 0.7 nM in test [2] and 0.2 nM in test [5].
For `CCC(=O)NCC1CCc2ccc(OC)cc2N1Cc1ccccc1` (racemic), the Ki in test [2] came to 214 nM; in test [5], 26 nM. For the same compound, in test [3], the EC50 came out at 25 nM. The Emax in test [4] was determined as 42%.
On to `CCNC(=O)NCC1CCc2ccccc2N1C` (racemic), for which the EC50 turned out to be 110 nM in test [1] and 6.2 nM in test [3]. Further, the Emax in test [1] turned out to be 69%; in test [4], 97%. Further, the Ki in test [2] came out at 5.3 nM; in test [5] it was 3.4 nM.
Take `CC(=O)NC[C@H]1CCc2ccccc2N1Cc1ccccc1`: the results for the EC50 in test [1] and in test [3] were 192 nM and 1.9 nM, respectively. Besides, the Emax was found to be 52% in test [1] and 80% in test [4]. Further, the Ki in test [2] stood at 45 nM; in test [5], 0.1 nM.
As for `CCC(=O)NCC1CCc2ccccc2N1CC(=O)NC` (racemic), the Ki in test [2] was over 10000 nM; in test [5], 385 nM.
Turning to `CCNC(=O)NCC1CCc2c(OC)cccc2N1Cc1ccccc1` (racemic), the EC50 was determined as 393 nM in test [1] and 13 nM in test [3]. In addition, the Emax is 44% in test [1] and 107% in test [4]. In addition, the Ki is 132 nM in test [2] and 2.9 nM in test [5].
In the case of `CCNC(=O)NCC1CCc2ccccc2N1` (racemic), the EC50 in test [1] was 2420 nM; in test [3], 356 nM. Also, the Emax in test [1] came out at 30%; in test [4] it was 80%. Moreover, the Ki was 115 nM in test [2] and 17 nM in test [5].
Take `CCNC(=S)NCC1CCc2ccccc2N1C` (racemic): the EC50 in test [1] was found to be 809 nM; in test [3], 66 nM. Also, the figures for the Emax in test [1] and in test [4] were 76% and 73%, respectively. Moreover, the Ki in test [2] came out at 22 nM; in test [5], 15 nM.
As for `CC(=O)NCC1CCc2ccccc2N1Cc1ccccc1` (racemic), the values for the half-maximal effective concentration (EC50) in test [1] and in test [3] were 31 nM and 0.4 nM, respectively. Moreover, the maximal effect (Emax) in test [1] was 35%; in test [4], 60%. Also, the Ki turned out to be 45 nM in test [2] and 0.04 nM in test [5].
Turning to `CCC(=O)NCC1CCc2ccccc2N1` (racemic), the EC50 came out at 242 nM in test [1] and 27 nM in test [3]. For the same compound, the Emax in test [1] came to 37%. In addition, the figures for the Ki in test [2] and in test [5] were 13 nM and 2.2 nM, respectively.
As for `CCC(=O)NCC1CCc2ccccc2N1c1ccccc1` (racemic), the values for the EC50 in test [1] and in test [3] were 6.2 nM and 0.5 nM, respectively. The Emax came to 69% in test [1] and 90% in test [4]. Also, the Ki in test [2] turned out to be 1.6 nM; in test [5] it was 0.06 nM.
As for `O=C(NCC1CCc2ccccc2N1Cc1ccccc1)C1CCC1` (racemic), the figures for the inhibition constant (Ki) in test [2] and in test [5] were 633 nM and 6.2 nM, respectively. The same compound gave an Emax in test [4] of under 15%.
As for `O=C(NCC1CCc2ccccc2N1Cc1ccccc1)C1CC1` (racemic), the Ki in test [2] stood at 291 nM; in test [5], 0.2 nM. This compound also yielded an EC50 in test [3] of 0.3 nM. Besides, the Emax in test [4] was determined as 38%.
Turning to `CCC(=O)NCc1ccc2c(OC)cccc2n1`, the inhibition constant Ki in test [2] was over 10000 nM; in test [5], 4450 nM.
On to `CCC(=O)NCC1CCc2ccccc2N1Cc1ccccc1` (racemic), for which the Ratio Ki in test [6] was over 400. Also, the EC50 in test [1] stood at 36 nM; in test [3] it was 0.4 nM. Besides, the Emax is 42% in test [1] and 73% in test [4]. In addition, the inhibition constant (Ki) in test [2] came out at 37 nM; in test [5], 0.09 nM.
In the case of `CCNC(=O)NCC1CCc2c(cccc2OC)N1` (racemic), the results for the Ki in test [2] and in test [5] were 480 nM and 114 nM, respectively.
Regarding `CC(=O)NC[C@@H]1CCc2ccccc2N1Cc1ccccc1`, the Ki in test [2] was determined as 122 nM; in test [5], 6.2 nM. In test [3], this compound had an EC50 of 19 nM. Further, the maximum response (Emax) in test [4] is 60%.
Take `CCNC(=O)NCC1CCc2c(OC)cccc2N1C` (racemic): the EC50 in test [1] was 160 nM; in test [3] it was 10 nM. Also, the figures for the Emax in test [1] and in test [4] were 92% and 105%, respectively. The Ki turned out to be 5 nM in test [2] and 1.4 nM in test [5].
Regarding `CCNC(=S)NCC1CCc2ccccc2N1` (racemic), the EC50 in test [1] came out at 2660 nM; in test [3], 1430 nM. In addition, the Emax amounted to 35% in test [1] and 72% in test [4]. In addition, the Ki in test [2] turned out to be 305 nM; in test [5], 90 nM.

The values above are taken from ChEMBL document CHEMBL3611983, “Highly Potent and Selective MT2 Melatonin Receptor Full Agonists from Conformational Analysis of 1-Benzyl-2-acylaminomethyl-tetrahydroquinolines” (J Med Chem, 2015).
